Results pooled from the literature.
Each line is one published result; the experiments were not run side by side.
Target: Casein kinase I isoform gamma-2 (CSNK1G2, Homo sapiens, UniProt P78368)

| Compound | test | conditions | measurement | result |
| --- | --- | --- | --- | --- |
| COc1cc(Cl)c(C(=O)N[C@@H](CN[C@H]2CC[C@@H](N)CC2)Cc2ccc(C#N)cc2)cc1-c1ccc(CN[C@H](C)c2ccc(C)cc2)o1 | enzyme activity, inhibitor | 1 µM | remaining activity | 112% |
| COc1cc(Nc2cnc(C#N)c(O[C@H](C)CN(C)C)n2)ncc1-c1cnn(C)c1 | enzyme activity, inhibitor, radiometric | 1 µM | remaining activity | 101% |
| C[C@@H](c1cccc(C#N)c1)n1cc(Cl)cc(C(N)=O)c1=N | cell-free assay, competition with immobilised ligand | 1 µM | remaining binding | 100% |
| C#Cc1cccc(Nc2ncnc3cc(OCCOC)c(OCCOC)cc23)c1 | cell-free assay | 0.5 µM | remaining signal | 98.3% |
| COc1ccc2cc(OCC3(C(=O)O)CN(C(=O)c4ccc(F)cc4)C3)ccc2c1 | cell-free assay, competition with immobilised ligand | 1 µM | remaining binding | 100% |
| CC(C)(C)c1nc2c(s1)c1nc(N)ncc1c1ccc(NS(=O)(=O)c3c(F)cccc3F)c(F)c12 | enzyme activity, inhibitor, radiometric | 1 µM | remaining activity | 104% |
| NS(=O)(=O)c1cc(NC(=O)C2(c3ccccc3Cl)CC2)ccc1Oc1cccc(Cl)c1 | cell-free assay, competition with immobilised ligand | 1 µM | remaining binding | 82% |
| O=C(Nc1cnn(-c2csc(C(=O)NC3COC3)c2)c1)Nc1c(F)cccc1Cl | enzyme activity, inhibitor | 5 µM | remaining activity | 90.2% |
| COc1cc2ncnc(Nc3ccc(Oc4ccccc4)c(C)c3C)c2cc1OC | enzyme activity, inhibitor | 1 µM | inhibition | 1% |
| Cc1ccc(C(=O)Nc2ccc(CN3CCN(C)CC3)c(C(F)(F)F)c2)cc1C#Cc1cnc2cccnn12 | enzyme activity, inhibitor | 23.5 nM | remaining activity | 96% |
| Nc1ncnc2occ(-c3ccc(NC(=O)Nc4cc(C(F)(F)F)ccc4F)cc3)c12 | cell-free assay, inhibitor | 20 µM | remaining signal | 6.8% |
| CNC(=O)c1cc(Oc2ccc(NC(=O)Nc3ccc(Cl)c(C(F)(F)F)c3)cc2)ccn1 | enzyme activity, inhibitor | 10 µM | inhibition | -4% |
| O=C1NC(=O)c2cc(Nc3ccc(F)cc3)c(Nc3ccc(F)cc3)cc21 | cell-free assay | 0.5 µM | remaining signal | 97.5% |
| COc1cc(/C=C/C(=O)CC(=O)/C=C/c2ccc(O)c(OC)c2)ccc1O | enzyme activity, inhibitor | 1 µM | activity vs control | 77% |
| CCc1ccccc1C(=O)Nc1n[nH]c2c(C)c(F)c(C3C(C#N)=C(C)N(C)C(C)=C3C#N)cc12 | cell-free assay, competition with immobilised ligand | 1 µM | remaining binding | 97% |
| N#CCCc1ccc2c(c1)-c1[nH]c3ccc([N+](=O)[O-])cc3c1CC(=O)N2 | cell-free assay | 0.5 µM | remaining signal | 84.8% |
| COc1ccc2c(O[C@@H]3C[C@H]4C(=O)N[C@]5(C(=O)O)CC5/C=C\CCCCC[C@H](NC(=O)OC5CCCC5)C(=O)N4C3)cc(-c3csc(NC(=O)C(C)C)n3)nc2c1C (stereo partly shown) | cell-free assay, competition with immobilised ligand | 1 µM | remaining binding | 90% |
| CS(=O)(=O)Nc1cccc(-c2csc(NC(=O)CSc3nc4nccnc4c(=O)n3CCc3ccccc3)n2)c1 | enzyme activity, inhibitor | 10 µM | inhibition | 8% |
| CCCOc1ccc([C@@H]2[C@@H](C(=O)O)[C@H](c3ccc4c(c3)OCO4)CN2CC(=O)Nc2c(CC)cccc2CC)cc1 | cell-free assay, competition with immobilised ligand | 1 µM | remaining binding | 96% |
| Cc1cnc(NC2CCOCC2)nc1-n1cnc(C(=O)NC(CN)c2cc(F)cc(Cl)c2)c1 (stereo not shown) | enzyme activity, inhibitor, radiometric | 1 µM | remaining activity | 53% |
| Nc1cnc(N2CCc3cc(S(=O)(=O)Nc4c(F)cc(Cl)cc4F)cc(N4CCCC4=O)c32)nc1 | cell-free assay, competition with immobilised ligand | 1 µM | remaining binding | 88% |
| O=C1Nc2ccc(Cl)cc2C1=Cc1cc(Cl)c(O)c(Cl)c1 | cell-free assay | 0.5 µM | remaining signal | 83.5% |
